From ChEMBL document CHEMBL1136962, “Galactosyl prodrug of ketorolac: synthesis, stability, and pharmacological and pharmacokinetic evaluations” (J Med Chem, 2009)
Each block holds one compound with its values, some of them ahead of it. The source made the active and inactive calls. The calls are words filed in the database; no cut-off is given here.

What was measured:
[1] = Stability in rat plasma assessed as half life; assay type: ADME, cell-free
Procedure, shortened: (§1)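 Solutions of 100 µg/mL (ketorolac tris salt at 90.5 µg/mL) held at 37 °C for 24 h in 0.1 N HCl (pH 1), phosphate buffer pH 7.4 or 8.0, or plasma. Samples taken hourly; plasma samples extracted with acetonitrile (1:2) and centrifuged. Remaining ester measured by HPLC diode array at 313 nm. Pseudo-first-order t1/2 from log plots over time; mean ± SEM.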

Rattus norvegicus [2] = experiment: Mean residence time in Wistar rat assessed as time required for 63.2% of administered dose to be eliminated as ketorolac at 0.163 mg/kg, po; assay type: ADME, organism-based; set-up: dose 0.163 mg/kg, route oral; settings: in vivo
Procedure, shortened: (§2)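 Male Wistar rats (200 ± 20 g), single oral dose; killed by decapitation at […], at least three rats per time point, each measured in triplicate. Plasma deproteinized with acetonitrile, centrifuged, organic phase analyzed by C18 HPLC at 313 nm with tolmetine internal standard. Calibration 0.1-100 µg/mL in drug-free matrix. Parameters taken from semilog concentration-time plots.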

Mus musculus [3] = experiment: Analgesic activity against magnesium sulfate-induced writhing in po dosed Swiss mouse administered 1 hr before magnesium sulfate challenge measured for 5 mins; assay type: functional, organism-based
Procedure, shortened: (§3)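 Male Swiss mice (20-25 g), fasted overnight, water allowed, six per group. Oral dosing with CMC vehicle given 1 h before ip 0.6% acetic acid or ip magnesium sulfate 120 mg/kg. Abdominal constriction, trunk turning and hind-leg extension counted: for acetic acid over 20 min starting 5 min post-injection, for MgSO4 over 5 min. Mean ± SEM.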

Mus musculus [4] = experiment: Analgesic activity against acetic acid-induced writhing in po dosed Swiss mouse administered 1 hr before acetic acid challenge measured after 5 mins for 20 mins; assay type: functional, organism-based; procedure, shortened: as §3
Rattus norvegicus [5] = experiment: Half life in Wistar rat assessed as ketorolac release at 0.163 mg/kg, po; assay type: ADME, organism-based; set-up: dose 0.163 mg/kg, route oral; settings: in vivo; procedure, shortened: as §2
Rattus norvegicus [6] = experiment: Cmax in Wistar rat assessed as ketorolac release at 0.163 mg/kg, po; assay type: ADME, organism-based; set-up: dose 0.163 mg/kg, route oral; settings: in vivo; procedure, shortened: as §2
[7] = Chemical stability assessed as hydrolysis half life in phosphate buffer at pH 7.4; assay type: physicochemical; procedure, shortened: as §1
Rattus norvegicus [8] = experiment: Tmax in Wistar rat assessed as ketorolac release at 0.163 mg/kg, po; assay type: ADME, organism-based; set-up: dose 0.163 mg/kg, route oral; settings: in vivo; procedure, shortened: as §2
Mus musculus [9] = experiment: Gastrointestinal toxicity in fasted Swiss mouse assessed ulcer index at 0.163 mg/kg, po after 4 hrs; assay type: organism-based; set-up: dose 0.163 mg/kg, route oral; settings: in vivo
Procedure, shortened: (§4)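 Male Swiss mice, fasted 16-18 h, n = 6 per group, dosed orally (vehicle 0.5% CMC). Killed 4 h later; stomach opened along greater curvature, rinsed with saline and examined under magnifier. Scoring: irritation 1, lesions 1-3 mm 5, lesions >3 mm 10. Gastric lesion score and ulcer number given as mean ± SEM.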

Rattus norvegicus [10] = experiment: AUC (0 to 6 hrs) in Wistar rat assessed as ketorolac release at 0.163 mg/kg, po; assay type: ADME, organism-based, Plasma; set-up: time < 6 hr, dose 0.163 mg/kg, route oral; settings: in vivo; procedure, shortened: as §2
Rattus norvegicus [11] = experiment: AUMC (0 to 6 hrs) in Wistar rat assessed as ketorolac release at 0.163 mg/kg, po; assay type: ADME, organism-based; set-up: dose 0.163 mg/kg, route oral; settings: in vivo; procedure, shortened: as §2
[12] = Chemical stability assessed as hydrolysis half life in phosphate buffer at pH 8.0; assay type: physicochemical; procedure, shortened: as §1
Mus musculus [13] = experiment: Analgesic activity against acetic acid-induced writhing in Swiss mouse at 0.163 mg/kg, po administered 1 hr before acetic acid challenge measured after 5 mins for 20 mins; assay type: functional, organism-based; set-up: dose 0.163 mg/kg; procedure, shortened: as §3
[14] = Chemical stability assessed as hydrolysis half life in 0.1N HCl at pH 1; assay type: physicochemical; procedure, shortened: as §1
Rattus norvegicus [15] = experiment: Elimination half life in Wistar rat assessed as ketorolac release at 0.163 mg/kg, po; assay type: ADME, organism-based; set-up: dose 0.163 mg/kg, route oral; settings: in vivo; procedure, shortened: as §2
Rattus norvegicus [16] = experiment: Systemic clearance in Wistar rat assessed as ketorolac release at 0.163 mg/kg, po; assay type: ADME, organism-based; set-up: dose 0.163 mg/kg, route oral; settings: in vivo; procedure, shortened: as §2
Mus musculus [17] = experiment: Gastrointestinal toxicity in fasted Swiss mouse assessed ulcer index at 0.1 mg/kg, po after 4 hrs; assay type: organism-based; set-up: dose 0.1 mg/kg, route oral; settings: in vivo; procedure, shortened: as §4
[18] = Systemic clearance in Wistar rat at 0.1 mg/kg, po; assay type: ADME, organism-based; set-up: dose 0.1 mg/kg, route oral; settings: in vivo; procedure, shortened: as §2
[19] = AUC (0 to 6 hrs) in Wistar rat at 0.1 mg/kg, po; assay type: ADME, organism-based; set-up: time < 6 hr, dose 0.1 mg/kg, route oral; settings: plasma; procedure, shortened: as §2
[20] = Tmax in Wistar rat at 0.1 mg/kg, po; assay type: ADME, organism-based; set-up: dose 0.1 mg/kg, route oral; settings: in vivo; procedure, shortened: as §2
Mus musculus [21] = experiment: Antiinflammatory activity in Swiss mouse assessed as reduction in carrageenan-induced hind paw edema at 10 mg/kg, po administered 1 hr before carrageenan challenge measured after 48 hrs; assay type: functional, organism-based; set-up: dose 10 mg/kg
Procedure, shortened: (§5)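 Male Swiss mice, six per group, dosed orally (CMC vehicle) 1 h before subplantar injection of 50 µL of 1% λ-carrageenan in saline into the right hind paw. Paw volume read by plethysmometer at intervals up to 96 h. Edema taken as volume minus basal volume measured just before injection. Mean ± SEM.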

Rattus norvegicus [22] = experiment: AUMC (0 to 6 hrs) in Wistar rat at 0.1 mg/kg, po; assay type: ADME, organism-based; set-up: dose 0.1 mg/kg, route oral; settings: in vivo; procedure, shortened: as §2
[23] = Elimination half life in Wistar rat at 0.1 mg/kg, po; assay type: ADME, organism-based; set-up: dose 0.1 mg/kg, route oral; settings: in vivo, read-out: beta t1/2 (converted); procedure, shortened: as §2
[24] = Half life in Wistar rat at 0.1 mg/kg, po; assay type: ADME, organism-based; set-up: dose 0.1 mg/kg, route oral; settings: in vivo; procedure, shortened: as §2
[25] = Cmax in Wistar rat at 0.1 mg/kg, po; assay type: ADME, organism-based; set-up: dose 0.1 mg/kg, route oral; settings: in vivo; procedure, shortened: as §2
Mus musculus [26] = experiment: Antiinflammatory activity in Swiss mouse assessed as reduction in carrageenan-induced hind paw edema at 0.1 mg/kg, po administered 1 hr before carrageenan challenge; assay type: functional, organism-based; set-up: dose 0.1 mg/kg; procedure, shortened: as §5
[27] = Mean residence time in Wistar rat assessed as time required for 63.2% of administered dose to be eliminated at 0.1 mg/kg, po; assay type: ADME, organism-based; set-up: dose 0.1 mg/kg, route oral; settings: in vivo; procedure, shortened: as §2

half-life [1]: 90 min | MRT (Rattus norvegicus [2]): 4.5 h | t1/2 (Rattus norvegicus [5]): 5.23 h | Cmax (Rattus norvegicus [6]): 0.24 µg/mL | half-life [7]: > 240 min | Tmax (Rattus norvegicus [8]): 1 h | AUC (Rattus norvegicus [10]): 0.935 µg·h/mL | AUMC (Rattus norvegicus [11]): 5.6 µg·h/mL | half-life [12]: > 240 min | half-life [14]: 126 min | beta t1/2 (Rattus norvegicus [15]): 2.4 h | CL (Rattus norvegicus [16]): 80.36 mL/h
Compound: O=C(c1ccccc1)c1ccc2n1CC[C@@H]2C(=O)OC[C@H]1OC(O)[C@H](O)[C@@H](O)[C@H]1O (stereo partly drawn)
Activity (Mus musculus [3]): Dose-dependent effect | Activity (Mus musculus [4]): Dose-dependent effect | UI (Mus musculus [9]): 1 | Activity (Mus musculus [13]): Active

half-life [1]: > 240 min | CL/F [18]: 1.57 mL/min | AUC(0-t) at 6 h [19]: 855 ng·h/mL | Tmax [20]: 1 h | half-life [7]: > 240 min | AUMC (Rattus norvegicus [22]): 3.3 µg·h/mL | half-life [23]: 119 min | half-life [12]: > 240 min | half-life [24]: 99 min | Cmax [25]: 400 ng/mL | half-life [14]: > 240 min | MRT [27]: 3.1 h
Compound: O=C(c1ccccc1)c1ccc2n1CCC2C(=O)O (stereo not drawn) [KETOROLAC]
UI (Mus musculus [17]): 10 | Activity (Mus musculus [3]): Dose-dependent effect | Activity (Mus musculus [4]): Dose-dependent effect | Activity (Mus musculus [21]): Active | Activity (Mus musculus [26]): inactive
